Data on eight compounds can be found in ChEMBL document CHEMBL1909580, “Branched-chain C-cyano pyranonucleosides: synthesis of 3'-C-cyano & 3'-C-cyano-3'-deoxy pyrimidine pyranonucleosides as novel cytotoxic agents” (Eur J Med Chem, 2011).

The source made the active and inactive calls. The rule behind the calls is not given here.

One test deals with Vaccinia virus. Put plainly: Antiviral activity against Vaccinia virus infected in human HEL cells assessed as inhibition of virus-induced cytopathicity at 100 uM. It counts as functional, organism-based. The settings on record: Orthopoxvirus vaccinia. Summed up: (§1)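 Confluent cell monolayers were infected with 100 CCID50 of virus (1 CCID50 infects 50% of cultures) in the presence of varying concentrations of test compound. Virus-induced cytopathicity was scored once it was complete in the untreated infected controls.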

Test [1] concerns Vesicular stomatitis virus. Put plainly: Antiviral activity against VSV infected in human HEL cells assessed as inhibition of virus-induced cytopathicity at 100 uM. It counts as functional, organism-based. Put shortly:
as §1

Test [2] concerns Coxsackievirus B4. Put plainly: Antiviral activity against Coxsackievirus B4 infected in human HeLa cells assessed as inhibition of virus-induced cytopathicity at 100 uM. It counts as functional, organism-based. Put shortly:
(§2)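 Confluent cell monolayers in microtiter plates were inoculated with 100 CCID50 of virus in the presence of varying test concentrations. 1 CCID50 is the virus dose infecting 50% of cultures. Cytopathicity was scored once it was complete in untreated virus-infected controls.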

In test [3] the test system is Coxsackievirus B4. Put plainly: Antiviral activity against Coxsackievirus B4 infected in african green monkey Vero cells assessed as inhibition of virus-induced cytopathicity at 100 uM. It counts as functional, organism-based. Summed up: as §2
The subject of test [4] is Human immunodeficiency virus 2. Put plainly: Antiviral activity against HIV-2 ROD infected in CEM cells assessed as inhibition of virus-induced cytopathicity at 100 uM. It counts as functional, organism-based. As to conditions: ISOLATE ROD, CCRF-CEM. Summed up: (§3)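 Virus stocks were titrated in CEM cells as CCID50. CEM cells at ~3 × 10^5 cells/ml were infected with ~100 CCID50 and immediately added to wells holding various test concentrations. After 4 days at 37 °C, giant cell formation was scored microscopically.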

The subject of test [5] is Human immunodeficiency virus 1. Put plainly: Antiviral activity against HIV1 3B infected in CEM cells assessed as inhibition of virus-induced cytopathicity at 100 uM. It counts as functional, organism-based. As to conditions: CCRF-CEM. Summed up: as §3
Another test concerns Felid alphaherpesvirus 1. Put plainly: Antiviral activity against Feline herpesvirus infected in […] cells assessed as inhibition of virus-induced cytopathicity at 100 uM. It counts as functional, organism-based.
The next test relates to Feline coronavirus. Put plainly: Antiviral activity against Feline coronavirus infected in feline CRFK cells assessed as inhibition of virus-induced cytopathicity at 100 uM. It counts as functional, organism-based. Put shortly: as §2
The subject of a further test is Human alphaherpesvirus 1. Put plainly: Antiviral activity against HSV1 infected in human HEL cells assessed as inhibition of virus-induced cytopathicity at 100 uM. It counts as functional, organism-based. Summed up:
as §2

In test [6] the test system is Respiratory syncytial virus. Put plainly: Antiviral activity against RSV infected in human HeLa cells assessed as inhibition of virus-induced cytopathicity at 100 uM. It counts as functional, organism-based. Put shortly:
as §2

Test [7] relates to Vesicular stomatitis virus. Put plainly: Antiviral activity against VSV infected in human HeLa cells assessed as inhibition of virus-induced cytopathicity at 100 uM. It counts as functional, organism-based. Summed up: as §1
The next test has as its system Influenza B virus. Put plainly: Antiviral activity against influenza B virus infected in MDCK cells assessed as inhibition of virus-induced cytopathicity at 100 uM. It counts as functional, organism-based. Put shortly:
as §1

For test [8], the system named is Influenza A virus. Put plainly: Antiviral activity against influenza A virus H1N1 infected in MDCK cells assessed as inhibition of virus-induced cytopathicity at 100 uM. It counts as functional, organism-based. Put shortly:
as §1

A further test deals with Human alphaherpesvirus 2. Put plainly: Antiviral activity against HSV2 infected in human HEL cells assessed as inhibition of virus-induced cytopathicity at 100 uM. It counts as functional, organism-based. Summed up:
as §2

Test [9] deals with Mammalian orthoreovirus 1. Put plainly: Antiviral activity against Reovirus1 infected in african green monkey Vero cells assessed as inhibition of virus-induced cytopathicity at 100 uM. It counts as functional, organism-based. Summed up: as §2
In another test the test system is Human respirovirus 3. Put plainly: Antiviral activity against Parainfluenza 3 virus infected in african green monkey Vero cells assessed as inhibition of virus-induced cytopathicity at 100 uM. It counts as functional, organism-based. Summed up: as §2
A further test relates to Punta Toro virus. Put plainly: Antiviral activity against Punta Toro virus infected in african green monkey Vero cells assessed as inhibition of virus-induced cytopathicity at 100 uM. It counts as functional, organism-based. Summed up: as §2
The subject of test [10] is Influenza A virus. Put plainly: Antiviral activity against influenza A virus H3N2 infected in MDCK cells assessed as inhibition of virus-induced cytopathicity at 100 uM. It counts as functional, organism-based. Put shortly: as §1
For another test, the system named is L1210. Put plainly: Cytostatic activity against mouse L1210 cells. It counts as functional, cell-based. Summed up:
(§4)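 Cell proliferation was measured with the test agents present. IC50 is the concentration giving 50% inhibition of proliferation, given as the mean ± S.D. of 2–3 independent experiments.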

The next test has as its system CCRF-CEM. Put plainly: Cytostatic activity against human CEM cells. It counts as functional, cell-based. Summed up: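 Uninfected CEM cells were run in parallel with the HIV assay for 4 days at 37 °C. IC50 is the concentration inhibiting cell proliferation by 50%, given as the mean ± S.D. of 2–3 independent experiments.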
A further test concerns HeLa. Put plainly: Cytostatic activity against human HeLa cells. It counts as functional, cell-based. Summed up:
as §4

`N#C[C@]1(O)[C@H](O)[C@@H](CO)O[C@@H](n2ccc(N)nc2=O)[C@@H]1O`: the inhibition result (in the test with Vaccinia virus; in [1]; with Coxsackievirus B4 [2]; in the test with Coxsackievirus B4 [3]; in test [4]; in [5]) was “inactive” throughout. Further, the inhibition result (in the test on Felid alphaherpesvirus 1; in the test on Feline coronavirus; with Human alphaherpesvirus 1; in [6]; in test [7]; in the test with Influenza B virus) was “inactive” each time. For the same compound, the inhibition result (with Influenza A virus [8]; in the test on Human alphaherpesvirus 2; in test [9]; with Human respirovirus 3; with Punta Toro virus; with Influenza A virus [10]) was “inactive” in each case. Moreover, the values for the IC50 with L1210, in the test on CCRF-CEM and in the test with HeLa were 147 µM, over 500 µM and 377 µM, respectively.

`N#C[C@H]1[C@@H](O)[C@H](n2cc(F)c(O)nc2=O)O[C@H](CO)[C@H]1O`: the inhibition entry (with Vaccinia virus; in test [1]; in the test on Coxsackievirus B4 [2]; with Coxsackievirus B4 [3]; in [4]; in test [5]) was “inactive” throughout. Also, the inhibition entry (in the test on Felid alphaherpesvirus 1; in the test on Feline coronavirus; in the test on Human alphaherpesvirus 1; in test [6]; in test [7]; with Influenza B virus) was “inactive” each time. Moreover, the inhibition result (in the test on Influenza A virus [8]; in the test on Human alphaherpesvirus 2; in [9]; in the test with Human respirovirus 3; with Punta Toro virus; with Influenza A virus [10]) was “inactive” throughout. For the same compound, the IC50 with L1210 was 550 µM; with CCRF-CEM, over 500 µM; in the test on HeLa it was 819 µM.

Consider `O=c1[nH]cc(F)c(=O)[nH]1` [FLUOROURACIL], for which the IC50 in the test with L1210 amounted to 0.49 µM; with CCRF-CEM it was 18 µM; with HeLa it was 0.54 µM.

In the case of `Cc1cn([C@@H]2O[C@H](CO)[C@@H](O)[C@@](O)(C#N)[C@H]2O)c(=O)nc1O`, the inhibition result (with Vaccinia virus; in test [1]; in the test with Coxsackievirus B4 [2]; in the test with Coxsackievirus B4 [3]; in [4]; in [5]) was “inactive” in each case. Also, the inhibition entry (in the test with Felid alphaherpesvirus 1; in the test with Feline coronavirus; with Human alphaherpesvirus 1; in [6]; in test [7]; in the test on Influenza B virus) was “inactive” in each case. In addition, the inhibition result (in the test with Influenza A virus [8]; in the test with Human alphaherpesvirus 2; in test [9]; in the test on Human respirovirus 3; in the test with Punta Toro virus; with Influenza A virus [10]) was “inactive” each time. In addition, the IC50 in the test on L1210 is 539 µM; in the test on CCRF-CEM it was over 500 µM; in the test on HeLa, over 500 µM.

In the case of `N#C[C@H]1[C@@H](O)[C@H](n2ccc(O)nc2=O)O[C@H](CO)[C@H]1O`, the inhibition entry (in the test with Vaccinia virus; in [1]; in the test on Coxsackievirus B4 [2]; in the test on Coxsackievirus B4 [3]; in [4]; in test [5]) was “inactive” in each case. Moreover, the inhibition result (in the test on Felid alphaherpesvirus 1; in the test with Feline coronavirus; in the test on Human alphaherpesvirus 1; in [6]; in test [7]; with Influenza B virus) was “inactive” in each case. Besides, the inhibition result (in the test on Influenza A virus [8]; with Human alphaherpesvirus 2; in test [9]; in the test on Human respirovirus 3; in the test on Punta Toro virus; with Influenza A virus [10]) was “inactive” in each case. Further, the half-maximal inhibitory concentration (IC50) in the test with L1210 is over 500 µM; with CCRF-CEM it was over 500 µM; with HeLa, 811 µM.

Turning to `Cc1cn([C@@H]2O[C@H](CO)[C@@H](O)[C@@H](C#N)[C@H]2O)c(=O)nc1O`, the inhibition result (in the test on Vaccinia virus; in [1]; with Coxsackievirus B4 [2]; with Coxsackievirus B4 [3]; in test [4]; in test [5]) was “inactive” each time. For the same compound, the inhibition entry (in the test on Felid alphaherpesvirus 1; in the test on Feline coronavirus; in the test on Human alphaherpesvirus 1; in test [6]; in [7]; in the test on Influenza B virus) was “inactive” in each case. Besides, the inhibition entry (with Influenza A virus [8]; in the test on Human alphaherpesvirus 2; in test [9]; with Human respirovirus 3; in the test with Punta Toro virus; with Influenza A virus [10]) was “inactive” throughout. The IC50 in the test with L1210, in the test with CCRF-CEM and in the test with HeLa was over 750 µM in each case.

Regarding `N#C[C@]1(O)[C@H](O)[C@@H](CO)O[C@@H](n2ccc(O)nc2=O)[C@@H]1O`, the inhibition entry (with Vaccinia virus; in [1]; in the test with Coxsackievirus B4 [2]; in the test on Coxsackievirus B4 [3]; in test [4]; in test [5]) was “inactive” throughout. Also, the inhibition result (in the test on Felid alphaherpesvirus 1; with Feline coronavirus; in the test with Human alphaherpesvirus 1; in test [6]; in test [7]; in the test on Influenza B virus) was “inactive” throughout. The inhibition entry (with Influenza A virus [8]; in the test with Human alphaherpesvirus 2; in [9]; with Human respirovirus 3; with Punta Toro virus; in the test on Influenza A virus [10]) was “inactive” in each case. Also, the IC50 in the test with L1210 is 417 µM; in the test with CCRF-CEM, over 500 µM; with HeLa, over 500 µM.

Turning to `N#C[C@]1(O)[C@H](O)[C@@H](CO)O[C@@H](n2cc(F)c(O)nc2=O)[C@@H]1O`, the inhibition result (with Vaccinia virus; in test [1]; with Coxsackievirus B4 [2]; with Coxsackievirus B4 [3]; in test [4]; in test [5]) was “inactive” throughout. The inhibition entry (with Felid alphaherpesvirus 1; in the test on Feline coronavirus; in the test on Human alphaherpesvirus 1; in test [6]; in [7]; in the test with Influenza B virus) was “inactive” throughout. Besides, the inhibition result (in the test with Influenza A virus [8]; in the test on Human alphaherpesvirus 2; in test [9]; in the test on Human respirovirus 3; with Punta Toro virus; with Influenza A virus [10]) was “inactive” each time. In addition, the IC50 in the test on L1210 came out at 1.9 µM; in the test with CCRF-CEM, 32 µM; in the test with HeLa, 4.5 µM.
